Results: PubChem BioAssay AID652075 (The Scripps Research Institute Molecular Screening Center, 2013)
The source made the active and inactive calls.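 How the source made its calls: active means hERG binding inhibition of 50% or more, or stimulation of 50% or more, shown as inhibition of -50% or lower; inactive means the rest.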

Biological target: Voltage-gated inwardly rectifying potassium channel KCNH2 (Homo sapiens) (UniProt Q12809)
Assay: hERG radioligand binding displacement, late-stage follow-up, counter-screen for OPRK1 antagonist project, biochemical, radiometric (AID 652075)
Conditions: CEREP, at 10 µM, stronger effect = higher value
Outline: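 Material: hERG radioligand binding / Probe or stimulus: radiolabelled ligand, excess unlabelled ligand for nonspecific binding / Compound dosing: 10 µM single dose / Detection: radioligand binding / Read-out: % inhibition of control specific binding / Control set: nonspecific binding with excess unlabelled ligand / Repeats: duplicate measurements per compound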

Sequence of Voltage-gated inwardly rectifying potassium channel KCNH2 (Homo sapiens) (Q12809 whole entry, looked up): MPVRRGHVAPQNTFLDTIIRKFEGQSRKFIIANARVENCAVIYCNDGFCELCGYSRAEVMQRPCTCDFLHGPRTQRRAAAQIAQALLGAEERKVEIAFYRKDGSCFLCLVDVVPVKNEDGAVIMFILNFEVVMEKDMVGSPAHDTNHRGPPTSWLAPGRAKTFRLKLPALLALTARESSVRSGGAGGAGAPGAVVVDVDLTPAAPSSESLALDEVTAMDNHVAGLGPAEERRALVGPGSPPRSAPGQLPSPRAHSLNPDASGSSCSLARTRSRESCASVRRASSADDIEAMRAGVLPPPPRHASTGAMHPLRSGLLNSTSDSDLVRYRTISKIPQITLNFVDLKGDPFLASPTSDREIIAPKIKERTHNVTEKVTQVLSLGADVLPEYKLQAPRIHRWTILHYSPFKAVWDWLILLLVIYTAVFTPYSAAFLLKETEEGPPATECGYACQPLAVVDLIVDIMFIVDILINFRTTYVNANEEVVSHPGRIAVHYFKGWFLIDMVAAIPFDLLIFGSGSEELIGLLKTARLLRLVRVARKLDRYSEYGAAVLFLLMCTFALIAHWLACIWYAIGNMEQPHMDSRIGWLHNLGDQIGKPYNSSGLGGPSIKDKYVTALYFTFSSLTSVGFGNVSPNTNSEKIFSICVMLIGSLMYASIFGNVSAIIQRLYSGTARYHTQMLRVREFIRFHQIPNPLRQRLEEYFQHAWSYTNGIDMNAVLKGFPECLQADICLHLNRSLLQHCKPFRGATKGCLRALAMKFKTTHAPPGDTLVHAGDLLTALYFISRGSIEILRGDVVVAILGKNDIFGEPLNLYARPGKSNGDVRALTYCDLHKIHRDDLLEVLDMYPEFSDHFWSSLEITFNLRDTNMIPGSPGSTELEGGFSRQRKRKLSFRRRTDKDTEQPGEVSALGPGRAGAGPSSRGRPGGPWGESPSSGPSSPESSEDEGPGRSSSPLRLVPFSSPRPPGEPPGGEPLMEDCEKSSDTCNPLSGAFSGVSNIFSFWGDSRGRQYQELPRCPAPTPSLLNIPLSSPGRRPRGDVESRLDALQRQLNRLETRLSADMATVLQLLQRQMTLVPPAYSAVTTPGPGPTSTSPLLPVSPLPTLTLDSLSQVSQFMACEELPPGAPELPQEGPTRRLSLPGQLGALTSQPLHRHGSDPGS

In the case of COC(=O)c1cc(Br)cnc1N1CCC(NC2CCCCC2)C(O)C1 (stereo unspecified), the inhibition is reported as 39.3% (inactive).
